Source: PubChem (The Scripps Research Institute Molecular Screening Center)
Hits are enriched below; roughly 2.9% of the tested compounds scored in any of these assays.
OX1R antag-1 – antagonists of human orexin 1 receptor (OX1R); O43613; OX1R-expressing cells, FRET antagonist read-out; inhibition, % at 6.6 µM; 1.8% of 330,000 active; AID 485270; in the data active = inhibition mostly above about 38%, no sharp cut-off; inactive = mostly below about 40%
Target sequence (O43613 whole entry, looked up): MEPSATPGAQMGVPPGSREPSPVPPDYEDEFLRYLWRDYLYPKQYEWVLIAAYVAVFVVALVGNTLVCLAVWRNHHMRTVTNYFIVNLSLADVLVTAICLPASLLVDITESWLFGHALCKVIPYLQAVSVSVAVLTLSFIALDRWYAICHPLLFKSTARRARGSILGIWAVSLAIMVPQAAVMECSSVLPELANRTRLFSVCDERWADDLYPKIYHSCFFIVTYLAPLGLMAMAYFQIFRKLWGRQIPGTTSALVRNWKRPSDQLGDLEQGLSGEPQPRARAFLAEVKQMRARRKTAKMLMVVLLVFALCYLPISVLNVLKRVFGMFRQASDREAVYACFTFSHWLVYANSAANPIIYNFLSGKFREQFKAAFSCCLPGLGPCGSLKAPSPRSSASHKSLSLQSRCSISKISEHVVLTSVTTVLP
OX1R antag-2 – human HCRTR1 antagonism; O43613; AID 434989; CHO/OX1R cells, Fluo-8 calcium fluorescence, orexin A; inhibition, % at 5 µM; 0.43% of 330,000 active;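 active = inhibition above its plate's threshold, mean inhibition of all tested compounds on the plate plus 3 SD, cut at about 37% in these data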
CHO-K1 Ca antag – M1 antagonist counterscreen hit in parental CHO-K1 cells; inhibition, % at 3 µM; 0.6% of 360,000 active; ATP-induced calcium, Fluo-8 fluorescence;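 active = inhibition above a per-plate cutoff, the plate's mean sample inhibition plus 3 SD, cut at about 24% in these data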
CHO parental Ca – signal in parental CHO cells, OX1R antagonist counter-screen. parental CHO-K1, ATP-induced calcium, Fluo-8 fluorescence. inhibition, % at 5.6 µM. 0.63% of 330,000 active;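 active = inhibition above that plate's mean sample inhibition plus 3 SD, cut at about 26% in these data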
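Test system: untransfected parental CHO cell line. Compound: one dose, 5.6 µM nominal. Detection: intracellular calcium via Fluo-8 no-wash fluorescent dye. Measure: % inhibition. Benchmarks: ATP-challenged DMSO wells low, unchallenged DMSO wells high.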
CHO-K1 Ca PAM – M1 PAM counterscreen hit in parental CHO-K1 cells. AID 602247. 0.02% of 360,000 active. activation, % at 3 µM. ATP EC20, Fluo-8 calcium fluorescence; 0% at ATP EC20, 100% at ATP max;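 active = activation above the run cutoff, the mean activation of all test compounds plus 3 SD, cut at about 40% in these data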;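 note: peak over basal fluorescence ratio in a 140 s read after ATP addition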
M1 ag parental – counter-screen for M1 agonists: effect in parental CHO-K1 cells. Fluo-8 calcium fluorescence; scaled to maximal ATP response, vehicle zero. activation, % at 3 µM. 0.48% of 360,000 active; in the data active = activation above about 15%;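 note: untransfected CHO-K1 host cells lacking M1 receptor as counterscreen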
Large screens that a line does not name were inactive.

CCOc1ccc(NC(=O)CN(C)C(=O)C2CC(=O)N(Cc3ccco3)C2)cc1OCC (stereo not drawn)	none
O=C1NC(=O)C2(N1)C(=O)c1cccc3cccc2c13 (stereo not drawn)	M1 ag parental 99.8 (no result: OX1R antag-1, OX1R antag-2, CHO parental Ca)
O=C(OCC(=O)N1CCCC1=O)c1ccc(Cl)cc1[N+](=O)[O-]	OX1R antag-1 58
CC(C)CCC(CCNCc1ccccn1)c1ccc(Cl)cc1 (stereo not drawn)	none
Cc1ccc(NC(=O)/C(=C\c2ccc([N+](=O)[O-])cc2)NC(=O)c2ccccc2)cc1	none
O=C1Nc2ccc(Br)cc2C12NNc1ccccc1O2 (stereo not drawn)	OX1R antag-2 60, CHO parental Ca 78
CC1(C)CC(=O)C2=C(C1)c1c(ccc3ccccc13)NC2c1cc([N+](=O)[O-])cc([N+](=O)[O-])c1O (stereo not drawn)	none
CCOC(=O)C1CCN(c2ccc([N+](=O)[O-])c(C(C)=O)c2)CC1	none
Cc1cc(/C=C2\SC(=S)NC2=O)c(C)n1C	none
Cc1ccc(C)c(S(=O)(=O)NCCOc2nc(NC(C)C)nc(NC(C)C)n2)c1	none
O=C(COc1ccccc1)NC(=S)Nc1cccc2c(O)cccc12	none (no result: OX1R antag-1, OX1R antag-2, CHO parental Ca)
CCN(CC(=O)Nc1ccccc1-c1ccccc1)Cc1nc2ccccc2c(=O)[nH]1	OX1R antag-1 67
CCCN1CCC(=NNc2ccc(S(=O)(=O)N3CCOCC3)cc2[N+](=O)[O-])CC1	OX1R antag-1 71.2
O=C(N/C(=C/c1cccc([N+](=O)[O-])c1)C(=O)N1CCOCC1)c1ccccc1Br	OX1R antag-1 58
CN1CCN(S(=O)(=O)c2ccc3c(c2)C(C)(C)C(=O)N3C)CC1	CHO-K1 Ca antag 25
Cc1ccc2cc(S(=O)(=O)NCCCN3CCOCC3)ccc2c1	M1 ag parental 19
COc1ccc(NC(=O)CN(C)CC(=O)N2CCCCCC2)cc1	none (no result: OX1R antag-1, OX1R antag-2, CHO parental Ca)
CCCCOC(=O)c1[nH]c2c(c1C)C(=O)CC(c1cc(OC)c(OC)c(OC)c1)C2 (stereo not drawn)	CHO parental Ca 62
Cc1cc(C(=O)NNC(=O)COc2ccccc2Cl)n[nH]1	none
CCNC(=O)C1(C)CCN(C(=O)c2cccs2)C1 (stereo not drawn)	none (no result: OX1R antag-1, OX1R antag-2, CHO parental Ca)
COc1cccc(OCC(=O)Nc2cc(Cl)ccc2Oc2ccccc2)c1	CHO parental Ca 39.6
O=[N+]([O-])c1ccc(-c2ccc(S(=O)(=O)NCCN3CCCC3)cc2)cc1	OX1R antag-1 59
Cc1cccc(-c2noc(CN(C(=O)c3ccc4c(c3)OCO4)C(C)C)n2)c1	OX1R antag-1 69
CC(C)CN1C(=O)c2ccc(C(=O)Nc3ccncc3)cc2C1=O	M1 ag parental 17.7
CC(C)OCCCNC(=O)CCC(=O)NNc1nc2ccccc2c2nc(-c3ccccc3)nn12	OX1R antag-1 66
CSc1nsc(SC)c1NC(=O)OCCc1ccccn1	none
COc1ccccc1C1OC2=C(Nc3ccc([N+](=O)[O-])cc3N2)C1=O (stereo not drawn)	OX1R antag-1 43.5
CCCC1/C(=N/O)CC(c2ccccc2)NC1c1ccccc1 (stereo not drawn)	CHO-K1 Ca antag 37, M1 ag parental 18
COc1cccc(NC(=O)Nc2cc(C(=O)O)ccc2C)c1	none
CC(=NNc1ccc2ccccc2n1)c1ccccc1O	none (no result: OX1R antag-1, OX1R antag-2, CHO parental Ca)
O=C(N=C1N=C2C=CC(Br)=CN2Cc2ccccc21)c1ccc([N+](=O)[O-])cc1[N+](=O)[O-]	OX1R antag-1 45.2
CN(C(=O)c1cccc(NC(=O)Cc2ccc(NC(=O)C3CCCN(C(=O)C4CC4)C3)cc2)c1)C1CCC1 (stereo not drawn)	none (no result: OX1R antag-1, OX1R antag-2, CHO parental Ca)
COc1cc(CC(=O)OCC(=O)Nc2ccc(N(C)C)cc2)cc(OC)c1OC	none
CCc1nnc(N/N=C/c2c(Cl)cccc2Cl)n1N	OX1R antag-1 44.8
O=C(COC(=O)CCC1CCCC1)Nc1cccc(S(=O)(=O)N2CCOCC2)c1	none
O=C(N/N=C/c1cc([N+](=O)[O-])c(N2CCOCC2)cc1N1CCOCC1)c1cccnc1	M1 ag parental 21
CCCC(=O)NC(=S)N1CCN(c2ccc([N+](=O)[O-])cc2)CC1	CHO-K1 Ca antag 25
COc1ccc2nc(C)cc(SCC(=O)NNC(=O)COc3cccc4ccccc34)c2c1	OX1R antag-1 71
COC(=O)c1sccc1NC(=O)Nc1ccc(Cl)c(Cl)c1	CHO-K1 Ca antag 28.5
Cc1cccc(C)c1NC(=O)CN1CCN(CC(=O)NCC2(N3CCCCC3)CCCCC2)CC1	none
Cc1cccc(C)c1NC(=O)CNC(=O)C(C)N1CCN(c2cccc(Cl)c2)CC1 (stereo not drawn)	none
Cc1ccc(NC(=O)c2nc(S(=O)(=O)Cc3ccccc3C)ncc2Cl)cc1C	CHO-K1 Ca antag 26, CHO parental Ca 40
CCCN1C(=O)/C(=C\C=C2/C=CN(CC)c3ccccc32)SC1=S	none
Cc1cccc(-c2noc(CN(C(=O)c3ccc(Br)o3)C(C)C)n2)c1	none
COc1ccccc1/C=C/C(=O)NCC(=O)n1nc(C)cc1C	none
CCn1c(=O)c2ccccc2n(Cc2cccc(C)c2)c1=O	CHO-K1 Ca antag 27
O=C(Nc1ccc(S(=O)(=O)Nc2ccccc2F)cc1)N1CCCCC1	none
Cc1oc(-c2cccc(Cl)c2)nc1CS(=O)(=O)CC(=O)NC1CCCC1	none
O=C(NCCN1CCC(n2c(=O)[nH]c3ccccc32)CC1)c1ccc(Cl)c(Cl)c1	none (no result: OX1R antag-1, OX1R antag-2, CHO parental Ca)
CCN(c1cccc(C)c1)S(=O)(=O)c1ccc2c3c(cccc13)C(=O)N2	CHO-K1 Ca antag 28
O=C(C[n+]1cc2ccccc2c2ccccc21)c1ccccc1	OX1R antag-1 56
COc1cccc(NC(=O)CN(C)C(=O)CSc2nc3ccccc3s2)c1	OX1R antag-1 54
COc1ccc(-n2nc3cc(N)c(Br)cc3n2)cc1	OX1R antag-1 43
Cc1[nH]n(-c2ccc([N+](=O)[O-])cc2)c(=O)c1C=NCCN1CCN(C(=O)C(C)C)CC1	CHO parental Ca 26.9
Cc1ccccc1CSc1nnc(-c2ccco2)n1Cc1ccco1	OX1R antag-1 68
Cc1c(NC(=O)CSCc2ccco2)c(=O)n(-c2ccccc2)n1C	none
NS(=O)(=O)c1ccc(Oc2ccc(S(N)(=O)=O)cc2)cc1	none
O=C(Cc1c(O)c2ccccc2[nH]c1=O)OC1CCCCC1	CHO-K1 Ca antag 25
